Screening data (PubChem)
This excerpt belongs to a sample that is enriched for hits.
L major viab: Leishmania major promastigote growth inhibition, primary screen; Leishmania major promastigotes, resazurin fluorescence viability; actives 9% (n = 200,000); inhibition, % at 10 µM;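 further: promastigotes grown with compound for 44 hours at 28 °C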
Diaphorase inh: diaphorase inhibitors and chemical oxidizers, primary screen, counter-screen for diaphorase-coupled primary assays, biochemical, uHTS, resorufin fluorescence. diaphorase resazurin-to-resorufin fluorescence, NADH, 16 min; bacterial (C. kluyveri) enzyme, not human. inhibition, % at 20 µM. actives 0.69% (n = 190,000). AID 1217, 2008;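 active means primary screen inhibition at 20 µM above a set limit, cut at about 50% in these data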
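Test system: Clostridium kluyveri diaphorase enzyme / Quantity: diaphorase at 0.14 U/mL in enzyme working solution / Incubation: 16-min room-temperature incubation before reading / Benchmarks: NADH-free wells as positive control, DMSO-only neutral wells / Signal: resorufin fluorescence 544/590 nm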
Diaph act CS: compounds boosting diaphorase resazurin reduction – biochemical, uHTS, resorufin fluorescence, counter-screen for diaphorase-coupled primary assays, primary screen | Diaphorase/resazurin coupled assay, 16 min; stronger effect = higher value; 1 = vehicle wells, 0 = NADH-free wells | activation factor at 20 µM | actives 0.005% (n = 190,000) | AID 1229, 2008;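 active means diaphorase activity raised at least twofold by the compound at 20 µM; inactive means activation factor below 2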
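test system = bacterial diaphorase enzyme (C. kluyveri) | quantity = enzyme 0.07 U/mL final | reagent = NADH substrate 0.114 mM plus resazurin dye 0.1 mM, final | incubation = 16 min enzyme reaction, ambient temperature | buffer or medium = HEPES pH 7.4 buffer with MgCl2 and Tween 20 | signal = fluorescence of resorufin, 544 nm excitation, 590 nm emission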
G6PDH counter: L. mesenteroides G6PDH inhibitors, counter-screen for G6PDH-coupled screening assays, biochemical, Leuconostoc mesenteroides enzyme | Purified L. mesenteroides G6PDH, diaphorase/resazurin coupled fluorescence, 45 min | inhibition, % at 5 µM | glucose-6-phosphate dehydrogenase [Leuconostoc mesenteroides] | actives 0.12% (n = 200,000)
DTT redox prof: compounds producing H2O2 with reducing agent – biochemical, NIH compound library profiling, artefact control for MLSCN library redox annotation, primary screen | DTT-dependent redox cycling H2O2, phenol red/HRP absorbance; 100% = 100 µM peroxide control, 0% = buffer | activation, % at 10 µM | actives 0.03% (n = 200,000) | AID 878, 2007;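 active means activation of at least 50% relative to the plate's high and low controls in the primary single-dose screen; inactive means activation below 50%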;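 further: compound incubated with DTT at 0.8 mM final as the reducing agent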
PfG6PD inh: PfG6PD enzyme inhibitors, primary screen, biochemical, fluorescence intensity, uHTS; inhibition, % at 20 µM; PfGluPho enzyme, NADPH resazurin-diaphorase fluorescence; glucose-6-phosphate dehydrogenase-6-phosphogluconolactonase (Plasmodium falciparum 3D7); AID 504690, 2011; actives 0.78% (n = 350,000);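 active means inhibition reaching at least a set limit at 20 µM in the primary screen, cut at about 59% in these data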
PfG6PD confirm: PfG6PD inhibitors, hit retest, confirmation, biochemical, fluorescence intensity, single concentration | actives 34% (n = 2,400) | shares compounds with PfG6PD inh | AID 504753, 2011 | inhibition, % at 20 µM | recombinant PfGluPho, NADPH-diaphorase-resazurin fluorescence;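 active means inhibition of at least 50% at 20 µM in any single replicate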
Diaph ctr 10uM: diaphorase inhibitors and chemical oxidizers, confirmation, counter-screen for P. falciparum G6PD inhibitor project, biochemical, fluorescence intensity, 10 µM NADPH; inhibition, % at 20 µM; actives 39% (n = 820); AID 504862, 2011; shares compounds with PfG6PD inh; diaphorase-coupled resazurin reduction, NADPH 10 uM;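 active means average inhibition reaching 50% or more with the compound at 20 µM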;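 further: resorufin red fluorescence formed as diaphorase reduces resazurin using NADPH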
Diaphorase 30uM: diaphorase inhibitors and chemical oxidizers, confirmation, counter-screen for P. falciparum G6PD inhibitor project, biochemical, fluorescence intensity, 30 µM NADPH; shares compounds with PfG6PD inh; Diaphorase/resazurin coupled assay, resorufin fluorescence; inhibition, % at 20 µM; actives 29% (n = 820); AID 504863, 2011;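 active means inhibition averaging 50% or more, tested at 20 µM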
A number is an active result; . = inactive; / = no result shown. Unless noted, no stated cut-off is given here; in the data, active means inhibition above about 50%; inactive means the rest.

SMILES	L major viab	Diaphorase inh	Diaph act CS	G6PDH counter	DTT redox prof	PfG6PD inh	PfG6PD confirm	others
Cc1cc(C)n2nc(C(=O)Nc3nccs3)nc2n1	.	.	.	.	.	.	/
CN1CCn2cnc(C(=O)NCCCCCNC(=O)OC(C)(C)C)c2C1=O	/	/	/	/	/	.	/
COc1ccc(OC)c(C2=Nn3c(nnc3-c3cc(OC)c(OC)c(OC)c3)SC2)c1	.	.	.	.	.	98	89	Diaph ctr 10uM=81;Diaphorase 30uM=70
COC1=C(Br)C(=O)c2ncccc2C1=O	/	/	/	/	/	111.8	91.2	Diaph ctr 10uM=72.5;Diaphorase 30uM=75.1
O=C(CNC(=O)c1ccco1)OCC(=O)c1ccc(Cl)cc1	.	.	.	.	.	.	/
CCCCc1nc2ccccc2c(NC(=O)CNC(C)(C)C)c1CCC	.	.	.	.	.	.	/
Cc1cc(N2CCCCC2)n2nc(C)c(-c3ccccc3)c2n1	.	.	.	.	.	.	/
CCOC(=O)c1c(NC(=O)c2ccccc2Br)sc2c1CCc1ccccc1-2	.	.	.	.	.	64	.
OC(COC1CCCCC1)CN1CCN(c2ccccc2)CC1 (stereo not given)	.	.	.	.	.	.	/
Cc1ccc(OCCCNC2CCCC2)cc1	.	.	.	.	.	.	/
Cn1c(C(=O)c2ccncc2)cc2ccccc21	/	/	/	/	/	.	/
O=S(=O)(Nc1c(O)ccc2ccccc12)c1cccc2ccccc12	/	/	/	/	/	84.3	.
Cc1nnc(N/N=C/c2cc(C)n(-c3ccc(F)cc3)c2C)n1N	.	.	.	.	.	78	.
COc1cc(C(c2nnnn2C2CCCC2)N2CCN(C(=O)c3ccco3)CC2)cc(OC)c1OC (stereo not given)	/	/	/	/	/	.	/
O=[N+]([O-])c1cccc(SSc2cccc([N+](=O)[O-])c2)c1	/	/	/	/	/	115	52	Diaph ctr 10uM=.;Diaphorase 30uM=.
CC(C)n1c(=S)[nH]c2c1c(=O)[nH]c(=O)n2C	.	.	.	.	.	67	.
COc1ccc(/C=C/c2nc3ccccc3n2Cc2ccc(OC)c(OC)c2)cc1	.	.	.	.	.	66	49	Diaph ctr 10uM=.;Diaphorase 30uM=.
Cc1c(Cl)cccc1NC(=O)C1Cc2ccccc2CN1C(=O)c1ccccc1 (stereo not given)	.	.	.	.	.	80.7	.
CC(=O)Nc1ccc2c(=O)n(-c3ccccc3)sc2c1	/	/	/	/	/	127	105	Diaph ctr 10uM=.;Diaphorase 30uM=.
CC1=NN(C(N)=S)C(=O)C1N=Nc1ccc(F)cc1 (stereo not given)	/	/	/	/	/	.	/
O=C(Oc1ccc(Br)cc1C(=S)N1CCOCC1)c1ccc([N+](=O)[O-])cc1[N+](=O)[O-]	/	/	/	/	/	59.7	.
Cc1cccc(NC(=O)CSc2nnc(-c3ccco3)c(-c3ccco3)n2)c1C	87	.	.	.	.	61	.
CCOc1ccc(Cl)cc1/C=N/NC(=O)CNC(=O)c1ccccc1	.	.	.	.	.	118	92	Diaph ctr 10uM=93;Diaphorase 30uM=85
O=[N+]([O-])c1ccccc1/C=C/C=N/n1c(-c2ccc(Cl)cc2)n[nH]c1=S	.	.	.	.	.	.	/
COc1ccc(-n2nnnc2SCc2nc3ccccc3s2)cc1	.	.	.	.	.	.	/
SMILES	L major viab	Diaphorase inh	Diaph act CS	G6PDH counter	DTT redox prof	PfG6PD inh	PfG6PD confirm	others
O=C1c2ccccc2NC(c2ccccc2)N1/N=C/c1ccccc1 (stereo not given)	.	.	.	.	.	.	/
CCc1ccc(NC(=O)CSc2ccc(-c3cccnc3)nn2)cc1	/	/	/	/	/	.	/
COc1ccc(NC(=S)NC(NC(=O)CCl)C(Cl)(Cl)Cl)c([N+](=O)[O-])c1 (stereo not given)	.	.	.	.	.	65.4	.
Cc1ccc2cc([N+](=O)[O-])ccc2n1	/	/	/	/	/	.	/
O=C(COC(=O)c1ccccn1)c1ccc([N+](=O)[O-])cc1	/	/	/	/	/	63	.
c1ccc(-c2noc(COc3ccc4c(c3)OCO4)n2)cc1	.	.	.	.	.	.	/
O=C(NC(=S)Nc1ccccc1)c1csnn1	.	.	.	.	.	.	/
COCCN1Cc2cccc(C(=O)N3CCN(c4cc(C)ccc4C)CC3)c2C1=O	.	.	.	.	.	.	/
c1cncc(-c2nc3cc4ccccc4cc3[nH]2)c1	.	.	.	.	.	62	.
CC1CCN(C(=O)c2cc(N3C(=O)C4C5CCC(C5)C4C3=O)ccc2Cl)CC1 (stereo not given)	.	.	.	.	.	/	/
Cc1nn(Cc2ccc(F)cc2)c(C)c1NC(=O)c1cnn2c1NC(c1cccs1)CC2C(F)(F)F (stereo not given)	.	.	.	.	.	.	/
O=C(Nc1ccccc1)N1CCSc2ccccc21	.	.	.	.	.	.	/
COc1ccc(C(=O)Nc2ccc3ccccc3c2)c(OC)c1	/	/	/	/	/	74	.
Cc1ccc(S(=O)(=O)N2CCN(C(=O)COC(=O)c3ccc(Cl)nc3)CC2)c(C)c1	/	/	/	/	/	.	/
Cc1ccc(NC(=O)c2ccc(=O)[nH]c2)cc1S(=O)(=O)N1CCCCCC1	/	/	/	/	/	.	/
O=C1C(=O)c2c(ccc3ccccc23)-c2ccccc21	/	/	/	/	/	62.0	.
CCn1ncc2c(OCc3ccc(C#N)cc3)cc(C)nc21	.	.	.	.	.	68	.
CSc1nnc(NC(=O)c2ccc3c(c2)OCO3)s1	/	/	/	/	/	96	74	Diaph ctr 10uM=.;Diaphorase 30uM=.
CCCCC(=O)Nc1sc(C(=O)N(CC)CC)c(C)c1C(=O)OC	.	.	.	.	.	69.5	.
COc1ccc(C(=O)c2coc3c2C(=O)C(=O)c2ccccc2-3)cc1	/	/	/	/	/	111	104	Diaph ctr 10uM=97;Diaphorase 30uM=92
Cc1ccc(C(=O)NCC(=O)NCC(=O)OCC(=O)c2ccc([N+](=O)[O-])cc2)cc1	.	.	.	.	.	63	62	Diaph ctr 10uM=.;Diaphorase 30uM=.
CCn1c(SCC(=O)Nc2ccc3c(c2)OCO3)nnc1-c1cnccn1	.	.	.	.	.	83	.
Cc1cc2ncn(-c3ncccc3[N+](=O)[O-])c2cc1C	/	/	/	/	/	76	.
Cc1ccccc1NCc1ccc([N+](=O)[O-])s1	/	/	/	/	/	.	/
